Results: ChEMBL document CHEMBL5724801, “EUbOPEN Chemogenomics Library - Multiplex” (2024)
“And” between values parts separate entries of the source, which are not always exact repeats. Equal entries are not always repeated.

Tested on: Fibroblast
Test: Multiplex assay against human fibroblast
Format: toxicity, cell-based
Method in brief: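 With compound added, live cells were imaged on a CQ1 microscope at 37°C and 5% CO2; staining with Hoechst33342, BioTracker Green Microtubule Cytoskeleton Dye, MitoTracker Red and Annexin V Alexa Fluor 680 had been done at seeding. The CellPathfinder machine-learning gating scheme split cells into Hoechst high-intensity objects or normal cells, normal cells into healthy, pyknosed or fragmented nuclei, and pyknosed cells into mitotic or apoptotic. The tubulin, mitochondrial-mass and membrane-permeability phenotypes are per cents of healthy-nucleus cells.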

[1] = 12 h, 1 µM, compound concentration 1 uM
[2] = 12 h, 10 µM, compound concentration 10 uM
[3] = 24 h, 1 µM, compound concentration 1 uM
[4] = 24 h, 10 µM, compound concentration 10 uM
[5] = 48 h, 1 µM, compound concentration 1 uM
[6] = 48 h, 10 µM, compound concentration 10 uM

Q: `CCn1c(-c2ccncc2)cc2c1CCNC2=O` was tested. Which “Population Apoptotic (%)” value [1] did it give?
A: 13.79% and 16.67%

Q: And the “Population Fragmented Nuclei (%)” value [1]?
A: 13.56% and 3.83%

Q: And the “Population Healthy Nuclei (%)” value [1]?
A: 70.06% and 79.78%

Q: What about the “Population Hoechst High Intensity Objects (%)” value [1] of the same compound?
A: 0%

Q: What about the “Population Membrane Permeable-Phenotype (%)” value [1] of the same compound?
A: 2.42% and 2.74%

Q: And the “Population Mitochondria Different-Phenotype (%)” value [1]?
A: 8.06% and 6.85%

Q: What about the “Population Mitotic Cells (%)” value [1] of the same compound?
A: 86.21% and 83.33%

Q: What about the “Population Normal (%)” value [1] of the same compound?
A: 100%

Q: And the “Population Pyknosed Nuclei (%)” value [1]?
A: 16.38% and 16.39%

Q: What about the “Population Tubulin-Different-Phenotype (%)” value [1] of the same compound?
A: 12.9% and 11.64%

Q: What about the “Total Cell Count” value [1] of the same compound?
A: 177 and 183

Q: What about the “Population Healthy Nuclei (%)” value [2] of the same compound?
A: 69.44% and 89.58%

Q: What about the “Population Hoechst High Intensity Objects (%)” value [2] of the same compound?
A: 0%

Q: And the “Population Membrane Permeable-Phenotype (%)” value [2]?
A: 6.4% and 2.91%

Q: And the “Population Mitochondria Different-Phenotype (%)” value [2]?
A: 11.2% and 12.79%

Q: And the “Population Mitotic Cells (%)” value [2]?
A: 88.89% and 60%

Q: And the “Population Normal (%)” value [2]?
A: 100%

Q: And the “Population Pyknosed Nuclei (%)” value [2]?
A: 15% and 7.81%

Q: What about the “Population Tubulin-Different-Phenotype (%)” value [2] of the same compound?
A: 12% and 12.79%

Q: And the “Total Cell Count” value [2]?
A: 180 and 192

Q: What about the “Population Apoptotic (%)” value [3] of the same compound?
A: 19.51% and 13.16%

Q: And the “Population Healthy Nuclei (%)” value [3]?
A: 62.05% and 74.05%

Q: And the “Population Hoechst High Intensity Objects (%)” value [3]?
A: 0%

Q: And the “Population Membrane Permeable-Phenotype (%)” value [3]?
A: 4.96% and 1.46%

Q: And the “Population Mitochondria Different-Phenotype (%)” value [3]?
A: 7.44% and 7.3%

Q: And the “Population Mitotic Cells (%)” value [3]?
A: 80.49% and 86.84%

Q: What about the “Population Normal (%)” value [3] of the same compound?
A: 100%

Q: And the “Population Pyknosed Nuclei (%)” value [3]?
A: 21.03% and 20.54%

Q: And the “Population Tubulin-Different-Phenotype (%)” value [3]?
A: 16.53% and 14.6%

Q: What about the “Total Cell Count” value [3] of the same compound?
A: 195 and 185

Q: What about the “Population Healthy Nuclei (%)” value [4] of the same compound?
A: 70.39% and 84.97%

Q: What about the “Population Hoechst High Intensity Objects (%)” value [4] of the same compound?
A: 0%

Q: What about the “Population Membrane Permeable-Phenotype (%)” value [4] of the same compound?
A: 7.14% and 3.66%

Q: What about the “Population Mitochondria Different-Phenotype (%)” value [4] of the same compound?
A: 6.35% and 12.8%

Q: And the “Population Mitotic Cells (%)” value [4]?
A: 92.86% and 57.69%

Q: And the “Population Normal (%)” value [4]?
A: 100%

Q: What about the “Population Pyknosed Nuclei (%)” value [4] of the same compound?
A: 15.64% and 13.47%

Q: What about the “Population Tubulin-Different-Phenotype (%)” value [4] of the same compound?
A: 10.32% and 17.07%

Q: And the “Total Cell Count” value [4]?
A: 179 and 193

Q: What about the “Population Apoptotic (%)” value [5] of the same compound?
A: 33.33%

Q: And the “Population Fragmented Nuclei (%)” value [5]?
A: 17.79% and 7.69%

Q: What about the “Population Healthy Nuclei (%)” value [5] of the same compound?
A: 75% and 86.54%

Q: What about the “Population Hoechst High Intensity Objects (%)” value [5] of the same compound?
A: 0%

Q: And the “Population Membrane Permeable-Phenotype (%)” value [5]?
A: 3.85% and 5%

Q: What about the “Population Mitotic Cells (%)” value [5] of the same compound?
A: 66.67%

Q: What about the “Population Normal (%)” value [5] of the same compound?
A: 100%

Q: And the “Population Pyknosed Nuclei (%)” value [5]?
A: 7.21% and 5.77%

Q: What about the “Population Tubulin-Different-Phenotype (%)” value [5] of the same compound?
A: 23.08% and 22.22%

Q: What about the “Total Cell Count” value [5] of the same compound?
A: 208

Q: And the “Population Apoptotic (%)” value [6]?
A: 11.76% and 35.14%

Q: And the “Population Fragmented Nuclei (%)” value [6]?
A: 16.11% and 6.99%

Q: And the “Population Healthy Nuclei (%)” value [6]?
A: 65% and 73.12%

Q: And the “Population Hoechst High Intensity Objects (%)” value [6]?
A: 0%

Q: What about the “Population Membrane Permeable-Phenotype (%)” value [6] of the same compound?
A: 0% and 11.03%

Q: What about the “Population Mitochondria Different-Phenotype (%)” value [6] of the same compound?
A: 20.51% and 11.76%

Q: And the “Population Mitotic Cells (%)” value [6]?
A: 88.24% and 64.86%

Q: What about the “Population Normal (%)” value [6] of the same compound?
A: 100%

Q: What about the “Population Pyknosed Nuclei (%)” value [6] of the same compound?
A: 18.89% and 19.89%

Q: What about the “Population Tubulin-Different-Phenotype (%)” value [6] of the same compound?
A: 6.84% and 18.38%

Q: And the “Total Cell Count” value [6]?
A: 180 and 186

Q: For `Cc1cnc(-c2cc(N3CCN(C(=O)CCS(C)(=O)=O)CC3)ncc2Cl)c(C)c1`, which “Population Apoptotic (%)” value [1] is on record?
A: 36% and 31%

Q: And the “Population Fragmented Nuclei (%)” value [1]?
A: 9% and 22%

Q: What about the “Population Healthy Nuclei (%)” value [1] of the same compound?
A: 71% and 36%

Q: And the “Population Hoechst High Intensity Objects (%)” value [1]?
A: 1% and 9%

Q: What about the “Population Membrane Permeable-Phenotype (%)” value [1] of the same compound?
A: 0% and 7%

Q: What about the “Population Mitochondria Different-Phenotype (%)” value [1] of the same compound?
A: 7% and 10%

Q: What about the “Population Mitotic Cells (%)” value [1] of the same compound?
A: 63% and 68%

Q: And the “Population Normal (%)” value [1]?
A: 98% and 90%

Q: And the “Population Pyknosed Nuclei (%)” value [1]?
A: 19% and 41%

Q: And the “Population Tubulin-Different-Phenotype (%)” value [1]?
A: 20% and 50%

Q: And the “Total Cell Count” value [1]?
A: 99 and 85

Q: What about the “Population Apoptotic (%)” value [2] of the same compound?
A: 40% and 26%

Q: And the “Population Fragmented Nuclei (%)” value [2]?
A: 13% and 21%

Q: And the “Population Healthy Nuclei (%)” value [2]?
A: 71% and 63%

Q: And the “Population Hoechst High Intensity Objects (%)” value [2]?
A: 4% and 1%

Q: What about the “Population Membrane Permeable-Phenotype (%)” value [2] of the same compound?
A: 1%

Q: What about the “Population Mitochondria Different-Phenotype (%)” value [2] of the same compound?
A: 2%

Q: What about the “Population Mitotic Cells (%)” value [2] of the same compound?
A: 60% and 73%

Q: What about the “Population Normal (%)” value [2] of the same compound?
A: 95% and 98%

Q: And the “Population Pyknosed Nuclei (%)” value [2]?
A: 14% and 15%

Q: And the “Population Tubulin-Different-Phenotype (%)” value [2]?
A: 24% and 37%

Q: What about the “Total Cell Count” value [2] of the same compound?
A: 142 and 121

Q: And the “Population Apoptotic (%)” value [3]?
A: 54% and 47%

Q: And the “Population Healthy Nuclei (%)” value [3]?
A: 76% and 38%

Q: What about the “Population Hoechst High Intensity Objects (%)” value [3] of the same compound?
A: 6% and 10%

Q: And the “Population Membrane Permeable-Phenotype (%)” value [3]?
A: 2% and 3%

Q: And the “Population Mitochondria Different-Phenotype (%)” value [3]?
A: 4% and 0%

Q: And the “Population Mitotic Cells (%)” value [3]?
A: 45% and 52%

Q: And the “Population Normal (%)” value [3]?
A: 93% and 89%

Q: What about the “Population Pyknosed Nuclei (%)” value [3] of the same compound?
A: 12% and 25%

Q: And the “Population Tubulin-Different-Phenotype (%)” value [3]?
A: 30% and 61%

Q: What about the “Total Cell Count” value [3] of the same compound?
A: 97 and 91

Q: What about the “Population Apoptotic (%)” value [4] of the same compound?
A: 46% and 42%

Q: What about the “Population Fragmented Nuclei (%)” value [4] of the same compound?
A: 10% and 19%

Q: What about the “Population Healthy Nuclei (%)” value [4] of the same compound?
A: 79% and 67%

Q: And the “Population Hoechst High Intensity Objects (%)” value [4]?
A: 0% and 4%

Q: What about the “Population Membrane Permeable-Phenotype (%)” value [4] of the same compound?
A: 2%

Q: And the “Population Mitochondria Different-Phenotype (%)” value [4]?
A: 6% and 9%

Q: What about the “Population Mitotic Cells (%)” value [4] of the same compound?
A: 53% and 57%

Q: What about the “Population Normal (%)” value [4] of the same compound?
A: 99% and 95%

Q: What about the “Population Pyknosed Nuclei (%)” value [4] of the same compound?
A: 9% and 12%

Q: And the “Population Tubulin-Different-Phenotype (%)” value [4]?
A: 28% and 38%

Q: And the “Total Cell Count” value [4]?
A: 135 and 116

Q: What about the “Population Apoptotic (%)” value [5] of the same compound?
A: 69% and 36%

Q: And the “Population Fragmented Nuclei (%)” value [5]?
A: 19% and 40%

Q: What about the “Population Healthy Nuclei (%)” value [5] of the same compound?
A: 58% and 47%

Q: What about the “Population Hoechst High Intensity Objects (%)” value [5] of the same compound?
A: 2% and 5%

Q: And the “Population Membrane Permeable-Phenotype (%)” value [5]?
A: 0% and 12%

Q: What about the “Population Mitochondria Different-Phenotype (%)” value [5] of the same compound?
A: 1% and 9%

Q: And the “Population Mitotic Cells (%)” value [5]?
A: 30% and 63%

Q: And the “Population Normal (%)” value [5]?
A: 97% and 94%

Q: What about the “Population Pyknosed Nuclei (%)” value [5] of the same compound?
A: 21% and 12%

Q: What about the “Population Tubulin-Different-Phenotype (%)” value [5] of the same compound?
A: 33% and 70%

Q: And the “Total Cell Count” value [5]?
A: 109 and 92

Q: And the “Population Apoptotic (%)” value [6]?
A: 50% and 75%

Q: And the “Population Fragmented Nuclei (%)” value [6]?
A: 21% and 29%

Q: What about the “Population Healthy Nuclei (%)” value [6] of the same compound?
A: 69% and 61%

Q: And the “Population Hoechst High Intensity Objects (%)” value [6]?
A: 2% and 3%

Q: What about the “Population Membrane Permeable-Phenotype (%)” value [6] of the same compound?
A: 0% and 2%

Q: What about the “Population Mitochondria Different-Phenotype (%)” value [6] of the same compound?
A: 7% and 5%

Q: And the “Population Mitotic Cells (%)” value [6]?
A: 50% and 25%

Q: And the “Population Normal (%)” value [6]?
A: 97% and 96%

Q: And the “Population Pyknosed Nuclei (%)” value [6]?
A: 8% and 9%

Q: And the “Population Tubulin-Different-Phenotype (%)” value [6]?
A: 33%

Q: What about the “Total Cell Count” value [6] of the same compound?
A: 141 and 131
